Experimental data from different studies.
Compare with care: the assays were run in different laboratories.

| SMILES | test system | setting | Tmax [h] |
| --- | --- | --- | --- |
| COc1ccc([C@@H]2CN(C(=O)[C@@H](O)CO)C[C@@]2(C)[C@@H](C)O)cc1OC1CN(c2ccc(C)cn2)C1 | human, plasma | oral, 40 mg, single dose, healthy volunteers | 3.88 |
| CC(C)n1cc(C#N)c2cc(-n3cc(C(=O)O)cn3)ccc21 | human, plasma | oral, 100 mg, single dose, fasted, healthy volunteers | 3.5 |
| C[C@@H](Nc1cc(F)cc(F)c1)c1cc(C(=O)N(C)C)cc2c(=O)cc(N3CCOCC3)oc12 | human, plasma | oral, 30 mg, single dose, patients | 2 |
| Cn1cc(-c2ccc(S(=O)(=O)[C@@H]3C[C@@H](C(=O)NC4(C#N)CC4)N(C(=O)C4(C(F)(F)F)CC4)C3)c(C(F)(F)F)c2)cn1 | human, plasma | oral, 600 mg, single dose, fasted, healthy volunteers | 3.5 |
| C=CC(=O)N(C)CCOc1c(N)ncnc1-c1cc(F)cc(NC(=O)c2ccc(C3CC3)cc2F)c1C | human, blood | oral, 200 mg, single dose, healthy volunteers | 1.25 |
| CC(C)(O)c1ccccc1-c1ccc2[nH]c(/C=C/c3ccc(C(F)(F)F)cc3)nc2c1 | male human, plasma | oral, 120 mg, single dose, fasted | 3 |
| NS(=O)(=O)NCCNc1nonc1C(=NO)Nc1ccc(F)c(Br)c1 | human, plasma | oral, 700 mg, multiple doses, twice daily, steady state, patients | 3 |
| CCc1nc2c(C)cc(N3CCN(CC(=O)N4CC(O)C4)CC3)cn2c1N(C)c1nc(-c2ccc(F)cc2)c(C#N)s1 | human, plasma | intravenous, 0.1 mg, fasted, healthy volunteers | 0 |
| CC(C)(Sc1ccncc1-c1ccc(C#N)c2ccccc12)C(=O)O | male human, plasma | oral, 5 mg, single dose, fed, healthy volunteers | 1.25 |
